These results are taken from ChEMBL document CHEMBL1129062, “6- and 7-substituted 2-[2'-(dimethylamino)ethyl]-1,2-dihydro-3H-dibenz[de,h] isoquinoline-1,3-diones: synthesis, nucleophilic displacements, antitumor activity, and quantitative structure-activity relationships” (J Med Chem, 1996).

Structures are written as SMILES.

By IC50 is commonly meant the point on the concentration scale where inhibition reaches its midpoint. The low end stands for greater potency in that assay, the high end for weaker potency in that assay. What is called ILS is the gain in survival time of treated over control animals, in per cent.

For data set [1], the system named is A549. Briefly: Tested against A549 lung carcinoma in the sulforhodamine B assay. Format: functional, cell-based. Particulars: Homo sapiens. The gist of the method: (§1)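 Sulforhodamine B assay. Cells plated at 50 000/well; drug added on day 2 at 10^1–10^-5 μg/mL in half-log steps from DMSO stock diluted in PBS, final DMSO ≤0.1%. After 8-day exposure at 37 °C, cells fixed with TCA at 4 °C for 1 h and stained 30 min with 0.4% SRB. Dye solubilized in 10 mM Tris and OD read at 564 nm. Six wells per concentration; IC50 averaged.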
A general note: In SRB staining, fixed cells bind dye roughly in proportion to their protein.

The test system of data set [2] is UACC-375. Briefly: Inhibitory activity against […] cell line. Particulars: Homo sapiens. Type of data set: functional, cell-based.
Data set [3] has as its system L1210. Put plainly: Inhibitory activity against sensitive L1210 cell lines. As to conditions: Mus musculus. Format: functional, cell-based.
Data set [4] deals with L1210. Put plainly: Inhibitory activity against resistant murine leukemia L1210 cell lines. Type of data set: functional, cell-based. As to conditions: Mus musculus.
For data set [5], the system named is MCF7. Briefly: Tested against […] breast carcinoma (doxorubicin resistant) cell line in the sulforhodamine B assay. Format: functional, cell-based. As to conditions: Homo sapiens. The gist of the method: as §1
Data set [6] deals with MCF7. Put plainly: Tested against […] breast carcinoma (mitoxantrone resistant)cell line in the sulforhodamine B assay. Format: functional, cell-based. Particulars: Homo sapiens. In a few lines:
as §1

The subject of data set [7] is OVCAR-3. Put plainly: Inhibitory activity against OVCAR-3 cell line. Particulars: Homo sapiens. Format: functional, cell-based.
For data set [8], the species on record is Rattus norvegicus. Briefly: Cardiotoxicity by a neonatal rat heart myocyte assay. Format: toxicity. The gist of the method:
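Neonatal rat heart myocytes exposed to drug for 1 h. Read-out is the ATP/protein ratio relative to untreated control myocytes. IC50 is the 1-h concentration that reduces this ratio to 50% of control.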

The test system of data set [9] is Tumor cell line. Put plainly: An average for IC50 values in the two solid tumor cell lines. Type of data set: functional, cell-based.
Data set [10] has as its system WiDr. Briefly: Tested against WiDr colon (sensitive) in the sulforhodamine B assay. Format: functional, cell-based. As to conditions: Homo sapiens. In a few lines: as §1
The test system of data set [11] is WiDr. Put plainly: Compound tested against WiDr colon carcinoma (resistant) in the sulforhodamine B assay. Particulars: Homo sapiens. Type of data set: functional, cell-based. In a few lines: as §1
A short description of data set [12]: Toxicity ratio determined by the quotient of IC50 values in the myocytes divided by the average value in the three tumor lines. Type of data set: functional. The gist of the method:
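Ratio is the myocyte cardiotoxicity IC50 (1-h exposure, ATP/protein ratio versus untreated myocytes) divided by the mean IC50 in sensitive L1210 and the two human tumor lines, measured with continuous exposure.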

Data set [13] is described as follows: An average for IC50 values in the two solid tumor cell lines and sensitive L1210 leukemia cell line. Type of data set: functional, cell-based.
Data set [14] concerns MCF7. Briefly: Tested against […] breast carcinoma (sensitive) cell line in the sulforhodamine B assay. Format: functional, cell-based. As to conditions: Homo sapiens. The gist of the method: as §1
Data set [15] has as its system L1210. Briefly: Compound was tested against L1210 leukemia at % increase in life span (ILS) in mice at 8 mg/kg dosage. Format: functional. As to conditions: Mus musculus. In a few lines: (§2)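 Male DBA/2J mice, 10 per group, inoculated ip on day 0 with 10^6 freshly harvested leukemia cells. Compound given ip in equal doses on days 1, 5 and 9; controls received saline ip on the same days. Highest dose set 10% below the acute LD10. %ILS = 100 × (treated − control)/control, using median life span per group; value reported at highest nontoxic dose.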

The test system of data set [16] is WiDr. Put plainly: Tested against WiDr colon carcinoma (resistant) in the sulforhodamine B assay. Type of data set: functional, cell-based. Particulars: Homo sapiens. In a few lines:
as §1

The test system of data set [17] is A549. Briefly: Compound was tested against A549 lung carcinoma cell line in the sulforhodamine B assay. Format: functional, cell-based. Particulars: Homo sapiens. The gist of the method:
as §1

The subject of data set [18] is WiDr. Briefly: Compound was tested against WiDr colon (sensitive) cell line in the sulforhodamine B assay. Type of data set: functional, cell-based. Particulars: Homo sapiens. In a few lines: as §1
The test system of data set [19] is WiDr. Briefly: Compound tested against WiDr colon carcinoma (resistant)cell line in the sulforhodamine B assay. Particulars: Homo sapiens. Type of data set: functional, cell-based. In a few lines:
as §1

Data set [20] concerns B16. Briefly: Compound was tested against sc B16 melanoma at % tumor growth inhibition(TGI) in mice at 4 mg/kg dosage. Format: functional. Particulars: Mus musculus, route subcutaneous, read-out: TGI.
Data set [21] deals with L1210. Briefly: Compound was tested against L1210 leukemia at % increase in life span (ILS) in mice at 5 mg/kg dosage. Format: functional. Particulars: Mus musculus. The gist of the method: as §2
Data set [22] has as its system P388. Put plainly: Compounds was tested against P388 leukemia at % increase in life span (ILS) in mice at 4.5 mg/kg dosage. Format: functional. Particulars: Mus musculus. The gist of the method:
as §2

Data set [23] relates to WiDr. Briefly: Compound was tested against WiDr colon carcinoma (resistant) in the sulforhodamine B assay. Type of data set: functional, cell-based. Particulars: Homo sapiens. In a few lines:
as §1

Data set [24] has as its system WiDr. Briefly: Compound was tested against WiDr colon carcinoma (resistant)cell line in the sulforhodamine B assay. Format: functional, cell-based. Particulars: Homo sapiens. The gist of the method: as §1

As for `CN(C)CCN1C(=O)c2cccc3c(N)c4ccccc4c(c23)C1=O`, the IC50 in [1] was 7 nM; in [2] it was 15 nM; in data set [3], 5.4 nM; in data set [4], 6.8 nM; in [5], 71 nM; in data set [6], 80 nM. For the same compound, the IC50 was 12 nM in [7]; 1950 nM in data set [8]; 14 nM in data set [9]; 18 nM in data set [10]; 100 nM in data set [11]; 10.8 nM in data set [13]. This compound returned an IC50 in [14] of 20 nM. In addition, in data set [12], the Toxicity ratio is on record as 181.

With `COc1ccc2c3c(c4ccccc4cc13)C(=O)N(CCN(C)C)C2=O`, the IC50 in data set [1] came to 2.2 nM; in data set [2], 7.8 nM; in data set [3], 2.6 nM; in [4], 3.9 nM; in data set [5], 270 nM; in data set [6], 19 nM. Besides, the IC50 in [7] stood at 1.3 nM; in [8] it was 799 nM; in data set [9] it was 4.6 nM; in data set [16], 33 nM; in data set [10], 17 nM; in [13], 3.9 nM. The compound further returned an IC50 in [14] of 14 nM. In data set [15], this compound showed an increase in lifespan (ILS) at 8 mg/kg of 86%. In data set [12], the Toxicity ratio is 205.

As to `CN(C)CCN1C(=O)c2ccc(I)c3cc4ccccc4c(c23)C1=O`, the half-inhibitory concentration (IC50) is 10 nM in data set [17]; 416 nM in data set [2]; 416 nM in [3]; 416 nM in [4]; 30 nM in data set [5]; 10 nM in data set [6]. For the same compound, the IC50 in data set [7] came out at 416 nM; in [8], 43700 nM; in data set [9], 416 nM; in data set [18], 65 nM; in [19], 620 nM; in data set [13], 416 nM. This compound also gave an IC50 in data set [14] of 11 nM. The Toxicity ratio in [12] came to 105.

Turning to `COc1cccc2c1C(=O)c1c(O)c3c(c(O)c1C2=O)C[C@@](O)(C(=O)CO)C[C@@H]3O[C@H]1C[C@H](N)[C@H](O)[C@H](C)O1` [DOXORUBICIN], in [20], the inhibition in vivo at 4 mg/kg was found to be 120%. In addition, the ILS at 5 mg/kg in data set [21] is 210%. The ILS at 4.5 mg/kg in [22] was 113%. In addition, the IC50 in data set [8] was 10200 nM; in [9] it was 74 nM; in data set [10], 53 nM; in [13], 61 nM; in data set [23] it was 130 nM.

Consider `CN(C)CCN1C(=O)c2ccc(Cl)c3cc4ccccc4c(c23)C1=O`, for which the IC50 amounted to 19 nM in [17]; 39 nM in data set [2]; 77 nM in data set [3]; 64 nM in data set [4]; 120 nM in data set [5]; 50 nM in data set [6]. Besides, the IC50 in data set [7] amounted to 116 nM; in data set [8] it was 4110 nM; in data set [9], 78 nM; in data set [24], 350 nM; in data set [18], 70 nM; in [13] it was 77 nM. The IC50 in data set [14] stood at 25 nM. The Toxicity ratio in data set [12] turned out to be 53.

With `CCOc1c2ccccc2c2c3c(cccc13)C(=O)N(CCN(C)C)C2=O`, the IC50 in [1] worked out at 56 nM; in data set [2], 225 nM; in [3], 63 nM; in [4] it was 50 nM; in [5] it was 200 nM; in [6], 110 nM. In addition, the half-maximal inhibitory concentration (IC50) is 175 nM in [7]; 5300 nM in data set [8]; 200 nM in [9]; 33 nM in data set [16]; 170 nM in data set [10]; 154 nM in data set [13]. This compound yielded an IC50 in data set [14] of 23 nM. Besides, the Toxicity ratio in [12] is given as 34.
